Measured values: the EternaBench riboswitch data

System: MS2 coat protein
Assay: apparent Kd, MS2 coat protein; higher = weaker binding; RNA-MaP array; FMN 200 µM where present
Method in brief: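 Apparent Kd: the median of filtered binding-curve fits from single clusters. Designs were transcribed on Illumina sequencing-chip clusters by stalled E. coli RNA polymerase and titrated with SNAP-549-labelled MS2 coat protein from 0.7 or 1.5 nM, doubling to 3 µM, in 100 mM Tris-HCl pH 7.5, 80 mM KCl, 4 mM MgCl2, BSA, DTT, yeast tRNA and Tween-20. Each series ran without and then with constant ligand, and green signal was normalised to red-channel RNA signal and control-cluster median Fmax.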

[1] = designed as: OFF switch for flavin mononucleotide, no ligand
[2] = ligand present: flavin mononucleotide, designed as: OFF switch for flavin mononucleotide
[3] = designed as: ON switch for flavin mononucleotide, no ligand
[4] = ligand present: flavin mononucleotide, designed as: ON switch for flavin mononucleotide

| Sequence | apparent Kd [1] | apparent Kd [2] | apparent Kd [3] | apparent Kd [4] |
| --- | --- | --- | --- | --- |
| GUCAGCUCGUGAGGAUAUACAUAAUAUCAAGAUCACAUGAGGAUCACCCAUGUAGAAGGCACGAGCUGAUAAGCACGAAAGUGC | 12.1 nM | 102 nM |  |  |
| AUAUUGUGAGGAUAUGAACUUAGAAUCGAAAGAUACUAAGUUCAGAAGGCACAUGAGGAUCACCCAUGUUUCUC | 86 nM | 875 nM |  |  |
| AGCUACGUUUCGUAGCAGCUAGGUGAGGAUAUUCAAUUUUUCACAUGAGGAUCACCCAUGUAAAAGAAGAAGGCGCCUAGAAAG |  |  | 4.28 nM | 4.25 nM |
| UAUGGUAAAGUCAGGAUAUACGUACAUAAUUCUAGGUAGAAGGGACAUGAGGAUCACCCAUGUAUGGUAGUGUU | 73 nM | 84 nM |  |  |
| GCAUACAUUCGAGGAUAUCGGUGAACAAAUUAACGAGAAGGCGAUAUAAUUUUUAAUCUUAUAAACAUGAGGAUCACCCAUGUA |  |  | 21.8 nM | 19.5 nM |
| UUAUGAGCGAUAGGAUAUACUGAGAUUGAAUGGGUAGAAGGAUCGAUCGUGUAGAAGACAUGAGGAUCACCCAUGUUACGGGCC |  |  | 97 nM | 218 nM |
| AACAUGCUUGGGUAACCUGGCACAUGAGGAUCACCCAUGUGACAGGAUAUCGACGUAGAUGGCGACGAGAAGGGUCCGAUGGGU | 7.13 nM | 10.8 nM |  |  |
| GUAUACGAUGAGGAUAUAUGAUAUCAAAGCAUCAUAGAAGGCAUCACAUGAGGAUCACCCAUGUGAUCUUCUUU | 18.1 nM | 65.2 nM |  |  |
| UGAUAGGACAGAGGAUAUGCGUAUAGUUACCUCUACAUGAGGAUCACCCAUGUAGAAGGCUGUCCUAUCUAAGUCGGAAACGAC | 5.8 nM | 5.61 nM |  |  |
| AACAUACAUGAGGAUCACCCAUGUUCCGGCAGGCUAGGAUAUCAAUCGAAAGUGUUAUAAUGAGAAGGAGCAUAAA |  |  | 49 nM | 29.4 nM |
| GGGUGACAUGAGGAUCACCCAUGUCAGGAUAUGCGCGCGCGCGCGAAAGUGUGUGUGUGUAGAAGGGACUGCCC | 49.6 nM | 81.2 nM |  |  |
| GUAGCUAUCGGAGGAUAUUCAUACCGGAAACGGACAUGAGGAUCACCCAUGUGGCGAAAGCCUUGGAAGAAGGCCGAUAGCUAC |  |  | 4.08 nM | 3.56 nM |
| ACAAGUUCACAUGAGGAUCACCCAUGUGGUCGCUAAUAUACCAGAAGGGUGGGUCCUAAUGAUGUACAGGAUAUGGAGUAGGCG |  |  | 198 nM | 81.7 nM |
| AGAUACAACCAGAAGGACAUGAGGAUCACCCAUGUAGGAUAUGGGUUACACGUUCCUGUGAAUUGUAACGACGCUACGAAGAGU |  |  | 113 nM | 12.3 nM |
| CCGUAGCAAGGAUAUACAUGAGGAUCACCCAUGUGUGUCAGUGUGGGUAGACAUUAAUGUAGAAGGUGCGACUG | 64.8 nM | 161 nM |  |  |
| ACGACGAAAGUCGAACGAUGUAGCAGAAGGACAUGAGGAUCACCCAUGUUAUCUGUAAUAGACAUGUAGGAUAUGCUACAUCGA | 7.89 nM | 41.5 nM |  |  |
| GUGCUUGUCGGAGGAUAUGGUUACAUGAGGAUCACCCAUGUUAUGCUUGGUUACUUGUUUAGUUUCCAGAAGGUCGAUUGGUUG | 69.6 nM | 132 nM |  |  |
| AAUUAUUUUUGAGGAUAUGGUAGUGAAACACUACCAGAAGGCGGAAUAAACAUGAGGAUCACCCAUGUGAGCCUGAUGCUUAUG | 22 nM | 42.6 nM |  |  |
| AAUAACAGAGGAUAUACUAUUUUAUGUGUUUAUUGUUUUAAACAUGAGGAUCACCCAUGUAGAAGGCUGAGUAA | 42.2 nM | 59.8 nM |  |  |
| UGGUGACGUUUCUUCUCGACAUGAGGAUCACCCAUGUAGACAGAGGAUAUCCGAGUUGCCAAUAUGGAGAAGGCUGACUGCGAA | 6.6 nM | 8.32 nM |  |  |
| ACAUUAAGUGCAGGAUAUGCCAACCUGGGUUCGGUAGAAGGGCACAUGAGGAUCACCCAUGUAGCGGUGGGUUGGGCCAAGGUU | 13.3 nM | 35.6 nM |  |  |
| AGAGAAUAGUCAGGAUAUGAGAAUAGAUAGAGCUCAGAAGGGACACAUGAGGAUCACCCAUGUGAAGUCUUGAGGCUGCGUGGA | 14.8 nM | 14.2 nM |  |  |
| UUCAGCGAUCAAGGAUAUCUAUAUUCAUGAGGACAUGAGGAUCACCCAUGUUGAUUACCCAUGAGGGAGAAGGUGGACAUGAGG |  |  | 40.1 nM | 23.5 nM |
| AAAGACAGAGGAUAUACAUGAGGAUCACCCAUGUGGCGAAAAAAAAUCCAUUUGGCAUGUAGAAGGCUGUAUGA | 144 nM | 128 nM |  |  |

| Sequence | apparent Kd [1] | apparent Kd [2] | apparent Kd [3] | apparent Kd [4] |
| --- | --- | --- | --- | --- |
| CUUAGACAUGAGGAUCACCCAUGUGAGGAUAUGAUGCAGCAGUGGUCUACGCUGUGCAUCAGAAGGCACAUAUG | 120 nM | 155 nM |  |  |
| GGAAAACAUGAGGAUCACCCAUGUGAGGAUAUCGAUGUCCACCCUCCCGUGCGGGACUCGAGAAGGCACUUGGA | 50.9 nM | 56.4 nM |  |  |
| GCUUUAUAGAUCCAUUUUAACAACAUGAGGAUCACCCAUGUGCAGGAUAUCGAUUGUUUUAUUUUCGAGAAGGGCAAAUUCAGC | 35.2 nM | 87.7 nM |  |  |
| GUCUCGUCAGGAUAUGACGCUACAUUUUGUUUUUAGAAGAGUCAGAAGGGACAUGAGGAUCACCCAUGUGAUUC | 329 nM | 402 nM |  |  |
| CUCAAACAUGAGGAUCACCCAUGUGUUGUCAUGGGAGGAUAUCCAAGUUCGUUGUAGUCGGGAGAAGGCCUAUGUC |  |  | 213 nM | 41.1 nM |
| UGUUGUAUUACAGGAUAUCUAUUGUUUUUAUAUAGAGAAGGGUAUUCACAUGAGGAUCACCCAUGUAUAUACGAGGAAGUUGUG |  |  | 41.1 nM | 45.8 nM |
| GGGUACAUCGGAGGAUAUCAUGUGAAUACAUGAGGAUCACCCAUGUCGAUGGAGACAUCGGAGAUUGAGAAGGCCGAUGUACCG |  |  | 446 nM | 15.1 nM |
| UCCGGGUGCCAGAAGGGAGAUGGUUCGGAGGUCUCAGGAUAUGGCACAUGAGGAUCACCCAUGUGUUUACGUAAUUACAUGAGA | 20.9 nM | 21.6 nM |  |  |
| CCGAGUGGCGUACAGGAUAUGUUGCAUGGAACAUGAGGAUCACCCAUGUAUUUGCUCCCGCAUACGCAGAAGGGUGCGUCCUGGG |  |  | 142 nM | 25.4 nM |
| UCAUAAUAGAUCCUAUUUAUCUACAUGAGGAUCACCCAUGUGCAGGAUAUGCUAUAAUUUAAUAAGCAGAAGGGCAAUUUCAGA | 96.8 nM | 381 nM |  |  |
| AGGUAACAUGAGGAUCACCCAUGUCAGGAUAUCAUGAAGAGUAGAUUAGAGGAGAGGUUGAGAAGGGACUAUAU | 59.9 nM | 35.3 nM |  |  |
| UUAAUUUAAUGAUAUUAUGACAUUAGAAGGCUGUACAUGUUGAUACAUGAGGAUCACCCAUGUAUAGAGGAUAUAGACAAUUUU | 33.2 nM | 89 nM |  |  |
| GUGUAGAUAGGAUAUACAUGAGUCUAGCGAAGCUAGAUUCUACAUGAGGAUCACCCAUGUAGAAGGGUCUACAC | 15.9 nM | 18.5 nM |  |  |
| AAAAUGUCAGGAUAUGCGAAGGCGUCUGACAGACGAGGAUUGCAGAAGGGACAUGAGGAUCACCCAUGUAAAAA | 50.6 nM | 126 nM |  |  |
| UGAUGUAAAGAGAAGGGCUACUGGUUGAAACCUGCGGCCUCUGGAACAUGAGGAUCACCCAUGUAGCAGGAUAUCUUUGCGUCA | 169 nM | 31.4 nM |  |  |
| AAAAGUCGGCAAGGAUAUACAACGGAUUCCCUUGUAGAAGGUGCAGGACAUGAGGAUCACCCAUGUGAUCCGGGUAUAUUGAUG | 27.8 nM | 44.8 nM |  |  |
| CGUGAAAACAUAGGAUAUUGUUACAUGAGGAUCACCCAUGUCAACCAUUUAUCUCAAAUUGUUGACAAGAAGGAUGAGGUCACG |  |  | 118 nM | 38.9 nM |
| ACUUCACAUGAGGAUCACCCAUGUCAGGCCGGACUAGGAUAUUAUCAUGCAGCGUGACAGUGAGAAGGAGUUGGAU |  |  | 162 nM | 188 nM |
| GUCAGCUCGUCAGGAUAUACAACACUGCUUCGGCAGUGUAUUAAGAUCACAUGAGGAUCACCCAUGUAGAAGGCACGAGCUGAU | 7.39 nM | 7.56 nM |  |  |
| AAGCCCUGAGGAUAUCCCAACUCGCACAUGAGGAUCACCCAUGUUCUUCUCUGGGUUUCGGGAGAAGGCAGGCCUC | 96.5 nM | 43.8 nM |  |  |
| GGAAUUAAGGGAGGAUAUAGGCGACAUGAGGAUCACCCAUGUACGGAGGGCUCUUCCCGUGUUCACUAGAAGGCCCAUGUUACC | 16.5 nM | 73.7 nM |  |  |
| CUGCAGUAAGGAUAUACAUGAGGAUCACCCAUGUAGCAACUUACAUAACGAAACGCAUGUAGAAGGUACCAGAU | 14 nM | 15.4 nM |  |  |
| UCAGGCUUCGAGAAGGACAUGAGGAUCACCCAUGUUAACAUGAAGCAGCCGUGAGGCUGCAUCAUGUAGGAUAUCGGAGUCUGC | 5.44 nM | 6.09 nM |  |  |
| GGGUACGCAGGAUAUACAUGAAAAAAAAAAAAAAAAAAAAAACAUGAGGAUCACCCAUGUAGAAGGGCGUAUCC | 232 nM | 571 nM |  |  |
